The test system of assay [1] is Rattus norvegicus. Description: Percent reduction in blood pressure in spontaneously hypertensive rats (SHR) at peroral dose of 5 mg/kg was determined after 1 hr. It is filed as functional. Particulars: route oral. The method, boiled down: (§1)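 Single oral gavage dose of 5 mg/kg to groups of six spontaneously hypertensive rats, all with starting systolic pressure above 175 mmHg. Rats were warmed at 33 °C for 20–30 min before readings. Systolic pressure was taken by tail cuff with a variable capacitance transducer, predose and at 1, 2, 4 and 6 h. Percent reduction from predose is given. Saline-dosed controls (n = 10) were run.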

Assay [2] relates to Rattus norvegicus. Description: Percent reduction in blood pressure in spontaneously hypertensive rats (SHR) at peroral dose of 5 mg/kg was determined after 6 hr. Format: functional. Particulars: route oral. The method, boiled down:
as §1

Assay [3] deals with T1, Adrenergic receptor alpha-1 (Rattus norvegicus, UniProt P15823+P23944+P43140).
T1 sequence (P15823 whole entry): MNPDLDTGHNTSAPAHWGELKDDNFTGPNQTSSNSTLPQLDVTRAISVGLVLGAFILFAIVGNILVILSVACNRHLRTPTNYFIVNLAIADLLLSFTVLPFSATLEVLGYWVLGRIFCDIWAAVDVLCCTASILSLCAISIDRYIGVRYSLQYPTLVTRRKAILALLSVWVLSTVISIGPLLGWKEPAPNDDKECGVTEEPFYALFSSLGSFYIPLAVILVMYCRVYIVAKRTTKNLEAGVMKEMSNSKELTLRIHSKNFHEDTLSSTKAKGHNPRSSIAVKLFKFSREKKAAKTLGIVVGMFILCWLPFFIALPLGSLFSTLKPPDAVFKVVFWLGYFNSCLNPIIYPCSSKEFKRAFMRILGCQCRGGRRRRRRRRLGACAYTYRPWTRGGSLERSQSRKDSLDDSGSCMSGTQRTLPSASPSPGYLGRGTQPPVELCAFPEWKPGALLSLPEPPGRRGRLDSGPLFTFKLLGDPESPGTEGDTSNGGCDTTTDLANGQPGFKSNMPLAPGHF
T1 sequence (P23944 whole entry): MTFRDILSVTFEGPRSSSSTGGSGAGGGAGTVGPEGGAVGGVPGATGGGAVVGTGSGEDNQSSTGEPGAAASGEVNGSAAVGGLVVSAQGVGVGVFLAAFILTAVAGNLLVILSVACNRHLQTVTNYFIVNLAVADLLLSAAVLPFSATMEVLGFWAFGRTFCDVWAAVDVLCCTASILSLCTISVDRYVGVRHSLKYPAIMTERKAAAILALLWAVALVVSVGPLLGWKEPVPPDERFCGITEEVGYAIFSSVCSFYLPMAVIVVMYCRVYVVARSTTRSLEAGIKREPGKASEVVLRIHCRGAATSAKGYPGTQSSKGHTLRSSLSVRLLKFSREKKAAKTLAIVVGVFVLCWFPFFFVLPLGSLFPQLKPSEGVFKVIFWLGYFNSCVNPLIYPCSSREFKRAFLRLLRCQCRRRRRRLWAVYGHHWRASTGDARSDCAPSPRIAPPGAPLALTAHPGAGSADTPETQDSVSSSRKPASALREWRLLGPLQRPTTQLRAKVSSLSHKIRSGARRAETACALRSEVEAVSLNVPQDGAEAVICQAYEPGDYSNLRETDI
T1 sequence (P43140 whole entry): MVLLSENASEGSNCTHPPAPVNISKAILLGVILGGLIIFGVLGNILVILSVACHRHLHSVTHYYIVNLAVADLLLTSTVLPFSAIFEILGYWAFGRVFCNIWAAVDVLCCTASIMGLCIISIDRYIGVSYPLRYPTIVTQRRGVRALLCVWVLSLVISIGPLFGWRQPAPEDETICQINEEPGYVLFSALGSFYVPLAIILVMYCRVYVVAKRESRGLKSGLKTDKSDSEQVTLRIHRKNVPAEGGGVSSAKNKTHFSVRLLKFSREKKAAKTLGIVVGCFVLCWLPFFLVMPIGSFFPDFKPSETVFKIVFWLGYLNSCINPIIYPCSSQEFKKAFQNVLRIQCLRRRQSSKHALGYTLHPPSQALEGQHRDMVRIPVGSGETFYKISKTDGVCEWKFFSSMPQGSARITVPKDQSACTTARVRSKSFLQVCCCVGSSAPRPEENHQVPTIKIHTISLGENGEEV
Description: Compound was tested for its binding affinity for alpha-1 adrenergic receptor site by displacement of [3H]prazosin at 0.15 nM concentration.

Assay [4] deals with T2, Adrenergic receptor alpha-1 (Homo sapiens) (UniProt P35348+P25100+P35368). The assay is described as follows: Antagonist activity against post junctional alpha-1 adrenergic receptor was measured by Kerbs super fused rabbit pulmonary artery preparations labeled with [3H]- norepinephrine. Format: functional. Particulars: Oryctolagus cuniculus; target entry is the homologue from another species. The method, boiled down:
(§2)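 Rabbit pulmonary artery superfused in Krebs after [3H]-noradrenaline labelling, with transmural electrical stimulation (3 Hz, 0.05 h). Postjunctional response was read as contraction on an isometric transducer. Percent antagonism was plotted against compound concentration. EC40-post, the concentration giving 40% reduction of contractile response, was read from the graph. Values are averaged from two experiments, six for some.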

Assay [5] concerns the target T1, Adrenergic receptor alpha-1. The assay is described as follows: Compound was tested for its binding affinity for alpha-1 adrenergic receptor site by displacement of [3H]prazosin at 0.15 nM concentration. The source holds these as a separate data set.
For assay [6], the target named is T3, Adrenergic receptor alpha-2 (Homo sapiens) (UniProt P08913+P18825+P18089). Particulars: Oryctolagus cuniculus; Pulmonary artery.
Assay [7] concerns the target T2, Adrenergic receptor alpha-1 (Homo sapiens). The assay is described as follows: Antagonist activity against post junctional alpha-1 adrenergic receptor was measured by Kerbs super fused rabbit pulmonary artery preparations labeled with [3H]- norepinephrine. Particulars: Oryctolagus cuniculus, target entry is the homologue from another species. It is filed as functional, tissue-based. In short, it runs like this: as §2

Assay [8] has as its target T3, Adrenergic receptor alpha-2 (Homo sapiens). Description: Antagonist activity against prejunctional alpha-2 adrenergic receptor was measured by Kerbs super fused rabbit pulmonary artery preparations labeled with [3H]- norepinephrine; NA means no activity. Format: functional. Particulars: Oryctolagus cuniculus; target entry is the homologue from another species. The method, boiled down: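 [3H]-noradrenaline-labelled rabbit pulmonary artery, Krebs-superfused and stimulated transmurally (3 Hz, 0.05 h). Prejunctional action was read as [3H] overflow by liquid scintillation counting and plotted against compound concentration. EC40-pre, the concentration producing a 40% increase in [3H] overflow, was read from the graph. Values are averaged from two experiments, six for some.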

For assay [9], the target named is T2, Adrenergic receptor alpha-1 (Homo sapiens). Description: Antagonist activity against post junctional Alpha-1 adrenergic receptor was measured by Kerbs super fused rabbit pulmonary artery preparations labeled with [3H]- norepinephrine. It is filed as functional, tissue-based. Particulars: Oryctolagus cuniculus, target entry is the homologue from another species. In short, it runs like this: as §2

Assay [10] has as its target T1, Adrenergic receptor alpha-1. Description: Compound was tested for its binding affinity for alpha-1 adrenoceptor site by displacement of [3H]-prazosin at 0.15 nM concentration.
For assay [11] the target is unchanged. The assay is described as follows: Compound was tested for its binding affinity for alpha-1 adrenergic receptor site by displacement of [3H]prazosin at 0.15 nM concentration. The source holds these as a separate data set.

SMILES strings stand for the structures. The source made the active and inactive calls. No cut-off for these calls is given here.

This note sets out measurements from ChEMBL document CHEMBL1123593, “2,4-diamino-6,7-dimethoxyquinazolines. 1. 2-[4-(1,4-benzodioxan-2-ylcarbonyl)piperazin-1-yl] derivatives as alpha 1-adrenoceptor antagonists and antihypertensive agents” (J Med Chem, 1987).

For `COc1cc2nc(N3CCN(C(=O)C4Oc5ccccc5OC4C)CC3)nc(N)c2cc1OC` (trans isomer) [listing 1 of 2 here], the Reduction in the assay with Rattus norvegicus [1] (5 mg/kg) and in the assay with Rattus norvegicus [2] (5 mg/kg) was 21% throughout. Moreover, the Ki in assay [3] turned out to be 2.1 nM.
Turning to `COc1cc2nc(N3CCN(C(=O)c4ccco4)CC3)nc(N)c2cc1OC` [PRAZOSIN], the Reduction in the assay with Rattus norvegicus [1] is reported as 33%; in the assay with Rattus norvegicus [2], 29%. The EC40 in [4] amounted to 4.5 nM.
As to `COc1cc2nc(N3CCN(C(=O)C4COc5ccc(C(C)=O)cc5O4)CC3)nc(N)c2cc1OC` (configuration not stated), the Reduction came to 19% in the assay on Rattus norvegicus [1] and 24% in the assay with Rattus norvegicus [2]. In assay [3], this compound gave a Ki of 3 nM.
Consider `COc1cc2nc(N3CCN(C(=O)C4COc5ccccc5O4)CC3)nc(N)c2cc1OC` (single isomer, unassigned; (+)), for which, in assay [4], the EC40 stood at 7 nM.
Still for that read-out and setting: as for `COc1cc2nc(N3CCN(C(=O)C4COc5ccccc5O4)CC3)nc(N)c2cc1OC` (stereo in doubt; 1), the figure is 50 nM.
Turning to `COc1cc2nc(N3CCN(C(=O)C4(C)COc5ccccc5O4)CC3)nc(N)c2cc1OC` (configuration not stated), the Reduction with Rattus norvegicus [1] amounted to 8%; in the assay on Rattus norvegicus [2], 9%. Also, the Ki in [5] was found to be 1.5 nM.
For the compound `COc1cc2nc(N3CCCN(C(=O)C4COc5ccccc5O4)CC3)nc(N)c2cc1OC` (configuration not stated), the results for the Reduction in the assay on Rattus norvegicus [1] and in the assay with Rattus norvegicus [2] were 22% and 12%, respectively. The compound also had a Ki in assay [3] of 1.6 nM.
As for `COc1cc2nc(N3CCN(C(=O)C4Oc5ccccc5OC4C)CC3)nc(N)c2cc1OC` (trans isomer) [listing 2 of 2 here], the EC40 in assay [4] came out at 13 nM. In addition, the EC40 entry in assay [6] was “inactive”.
`COc1cc2nc(N3CCN(C(=O)C4COc5ccccc5O4)C(C)C3)nc(N)c2cc1OC` (configuration not stated): the Reduction in the assay with Rattus norvegicus [1] came to 18%; with Rattus norvegicus [2], 13%. The same compound yielded a Ki in [3] of 6.5 nM.
On the same counts, the results for `COc1cc2nc(N3CCN(C(=O)C4COc5cc(C(C)=O)ccc5O4)CC3)nc(N)c2cc1OC` (configuration not stated) are 26%, 24% and 6.4 nM.
In [4], `COc1cc2nc(N3CCN(C(=O)C4Oc5ccccc5OC4C)CC3)nc(N)c2cc1OC` (cis isomer) [listing 1 of 2 here] showed an EC40 of 27 nM. The EC40 result in assay [6] was “inactive”.
Take `COc1cc2nc(N3CCN(C(=O)C4COc5cc(Cl)c(Cl)cc5O4)CC3)nc(N)c2cc1OC` (configuration not stated): the Reduction is listed as 6% in the assay with Rattus norvegicus [1] and 9% in the assay on Rattus norvegicus [2]. The Ki in [3] is recorded as 13.3 nM.
On the same counts, the results for `COc1cc2nc(N3CCN(C(=O)C4CCOc5ccccc5O4)CC3)nc(N)c2cc1OC` (configuration not stated) are 21%, 16% and 3.8 nM.
For the compound `COc1cc2nc(N3CCN(C(=O)C4COc5ccccc5O4)CC3)nc(N)c2cc1OC` (single isomer, unassigned; (+)) [DOXAZOSIN], the Reduction is 27% in the assay with Rattus norvegicus [1] (5 mg/kg) and 24% in the assay on Rattus norvegicus [2] (5 mg/kg). Further, the Ki in assay [3] is 2.6 nM.
`COc1cc2nc(N3CCN(C(=O)C4COc5ccc(S(=O)(=O)N(C)C)cc5O4)CC3)nc(N)c2cc1OC` (configuration not stated): the Reduction in the assay with Rattus norvegicus [1] stood at 10%; in the assay on Rattus norvegicus [2], 8%. In addition, the Ki in assay [3] was determined as 6.5 nM.
In the case of `COc1cc2nc(N3CCN(C(=O)C4COc5cccc(C(C)C)c5O4)CC3)nc(N)c2cc1OC` (configuration not stated), the Reduction with Rattus norvegicus [1] is 6%; in the assay on Rattus norvegicus [2] it was 3%. Also, the EC40 entry in assay [6] was “inactive”. In [7], the EC40 was 130 nM. The compound also came in with an inhibition constant Ki in [3] of 6.7 nM.
Consider `COc1ccc2c(c1)OCC(C(=O)N1CCN(c3nc(N)c4cc(OC)c(OC)cc4n3)CC1)O2` (configuration not stated), for which the Reduction with Rattus norvegicus [1] was determined as 34%; in the assay with Rattus norvegicus [2], 23%. Moreover, the EC40 entry in assay [8] was “inactive”. This compound also registered an EC40 in assay [9] of 10 nM. Moreover, in assay [10], the Ki was determined as 5.6 nM.
Consider `COc1cc2nc(N3CCN(C(=O)C4COc5cccc(OC)c5O4)CC3)nc(N)c2cc1OC` (configuration not stated), for which the Reduction is reported as 14% with Rattus norvegicus [1] and 13% in the assay with Rattus norvegicus [2]. In addition, in assay [11], the Ki was 2.4 nM.
Regarding `COc1cc2nc(N3CCN(C(=O)C4COc5ccccc5O4)CC3)nc(N)c2cc1OC` (single isomer, unassigned; (-)), in assay [4], the EC40 was determined as 40 nM.
With `COc1cc2nc(N3CCN(C(=O)C4COc5cc(Cl)ccc5O4)CC3)nc(N)c2cc1OC` (configuration not stated), the results for the Reduction with Rattus norvegicus [1] and with Rattus norvegicus [2] were 27% and 23%, respectively. In [3], this compound had a Ki of 12.6 nM.
On the same counts, the results for `COc1cc2nc(N3CCN(C(=O)C4COc5cc(C)c(C)cc5O4)CC3)nc(N)c2cc1OC` (configuration not stated) are 14%, 20% and 7.8 nM.
As to `COc1cc2nc(N3CCN(C(=O)C4Oc5ccccc5OC4C)CC3)nc(N)c2cc1OC` (cis isomer) [listing 2 of 2 here], the Reduction with Rattus norvegicus [1] (5 mg/kg) is given as 23%; with Rattus norvegicus [2] (5 mg/kg), 25%. In [3], this compound displayed a Ki of 0.7 nM.
`COc1cc2nc(N3CCN(C(=O)C4COc5cccc(C)c5O4)CC3)nc(N)c2cc1OC` (configuration not stated): the Reduction in the assay with Rattus norvegicus [1] is recorded as 16%; in the assay on Rattus norvegicus [2] it was 22%. Besides, in assay [4], the EC40 was 26 nM. In addition, in [6], the EC40 entry was “inactive”. The compound further gave a Ki in assay [3] of 3.7 nM.
As to `COc1cc2nc(N3CCN(C(=O)C4COc5ccccc5O4)CC3)nc(N)c2cc1OC` (single isomer, unassigned; (-)) [DOXAZOSIN], the Reduction with Rattus norvegicus [1] (5 mg/kg) is on record as 12%. Moreover, in assay [3], the Ki is reported as 2.2 nM.
Consider `COc1cc2nc(N3CCN(C(=O)C4COc5ccccc5O4)CC3)nc(N)c2cc1OC` (stereo in doubt; 1) [DOXAZOSIN], for which the Reduction in the assay with Rattus norvegicus [1] (5 mg/kg) is on record as 23%; with Rattus norvegicus [2] (5 mg/kg), 27%. This compound showed a Ki in [3] of 1.1 nM.
